To fix the notation:
B1: tRNA (parent)
chain: GUUCCGUUGGCGUAAUGGUAACGCGUCUCCCUCCUAAGGAGAAGACUGCGGGUUCGAGUCCCGUACGGAACG

Fewer inactive variants are shown than the library holds.

This series covers variants of B1. Kind of series: yeast fitness relative to wild type (ratio to wild type); higher = fitter; tRNA-Arg(CCU), competitive growth, 37 C, YPD. The gist of the method: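 Gene amplicons from the start population and from each of six end populations were read by 100-nucleotide paired-end sequencing. Those end populations came from pooled Saccharomyces cerevisiae strains carrying tRNA-Arg(CCU) gene variants at the native locus, competed in YPD at 37°C for 24 hours. Fitness relative to wild type was worked out from changes in genotype frequencies. Genotypes needed ≥ 100 starting reads, and estimates < 0.5 were set to 0.5.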
As for GUUCCGUUGGCGUAAUAGUAACGCGUCUCCCUCAUAAGGAGAAGACUGCGGGUUCGAGUCCCGUACGGAACG, the yeast fitness worked out at 0.595.
Regarding GCUCCGUUGGCGUAAUGGUAACGGGUCUCCCUCCUGAGGAGUAGUCUGCGGGUUCGAGUCCCGUACGGAACG, the yeast fitness was at most 0.5.
For the variant GCUCCGUUGGCGUAAUGGUAAGGCGUCUCCCUCCUAAGGAGAAGACUGCGGGCUCGAGUCCCGUACGGAACG, the yeast fitness came to 0.504.
Consider GUUCCGUUAGCGUAAUGGUAACGCGUCUACCUCCUAAGGAGAAGACUGCGGGUUCGAGUCCCGUACGGAACG, for which the yeast fitness was 0.735.
Take GUUCCGUUGGCGUAAUGGUAAGGCGUCUCCCUCCUAAAGAGAAGACUGCGGGUUCGAGUCCCGUACGGAACG: the yeast fitness stood at 0.776.
As to GUUCUGUUAGCGUAAUGGUAGCGCGUCUCCCUCCUAAGGAGAAGACUGCGGGAUCGAGUCCCGUACGGAACG, the yeast fitness was at most 0.5.
Regarding GUUCCGUUCGCGUAAUGGUAACGCGUCUCCCUCCUAAGGAGACGACUGCGGGUUGGAGUCCCGUACGGAACG, the yeast fitness is at most 0.5.
Consider GUUCAGUUGGCCUAAUGGUAACGCGUCUCCCUCUUAGGGAGAAGACUGCGGGUUCGAGUCCCGUACGGAACG, for which the yeast fitness came out at 0.562.
To GUUCCGUUGGCGUAAUGGUAACGCGUCUCCCUGCUAAGGAGGAGACUGCGGAUUCGAGUCCAGUACGGAACG belongs at most 0.5.
As to GUUCUGUUGGCGCAAUGGUAACGGGCCUCCCUCCUCAGGAGAAGACUGCGGGUUGGUGUCCUGUACGGAACG, the yeast fitness was at most 0.5.
As for GUUGCGUUGGCGUAAUGGUAACGCGCCUCCCUCCUAAGGAGAAGACUGCAGGUUCGAGUCCCGUACGGAACG, the yeast fitness was at most 0.5.
Under GUCCCGUUGGCGUAAUGGUAACGCGUCUCGCUCCUAAGGAGAAGACUGCGGGUUCGAGUCCCGUACGGAACG stands 0.677.
To GUUCCCUUGGCGAAAUGGUUGCGCGUCUCCCUCCUAAGGAGAAGACUGCGGGUUCGAGUCCCGUACGGUACG belongs at most 0.5.
As to GUUCCGUUGGCGUAAUGGUAACGCGUCUCCCUCCUAAGGAGAAGACUACGGGUUAGAGUGCCGUACGGAACG, the yeast fitness came to 0.513.
Under GUUCCGUUGGCGUAAUGGUAACGCGUUUCCCUCGUAAGGAGAAGACUGCGGGUUCGAGUCCAGUACGGAACG stands 0.586.
Turning to GUUCCGUUGGCGUACUGGUAGCGCGUCUCCCUCCUGAGGAGAAGACUGUGGGUUCGAGUCCCGUACUGAACG, the yeast fitness was at most 0.5.
For GUUCCGUAGGCGUAAUGGUAACGCGUCUCCCUCCUACGGAGAUGACUGCGGGUUCGAGUCCCGUACGGAACG, the yeast fitness was determined as 0.541.
To GUUCCGUUGGCGUAAUGGUAACGGGUCUACCUCCUAAGGAGAUGACUGCGGGUUCGAGUCCCGUACGGAACG belongs at most 0.5; to GUUCCGUUGGCCUGAUGGUAACGCGUUUCCCUACUAAGGAGAAGCCUGCGGGUACGAGUCCCGUACGGAACG, at most 0.5; to GUUCCGUUGGCGUAAUGGUAACGCGUGUCCCUCCUGAGGAGAAGACUGCGGGUUCGAGUCCCGUAGGGAACG, 0.548.
For the variant GUUCCGUUGGCGUAAUGGUAACGCGUCUCCCUCCUAAGGAGAAGACACCGGGUUCAAGUCCCGUACGGAACG, the yeast fitness is at most 0.5.
To GUCCCGUUGGCGUAAUGGUAAGGCGUCUCCCUCCUAAGGAGAAGACUGCGGGUUCGAGUCCCGUACGGAUCG belongs 0.8.
Consider GUUCCGUUGGCGUAAUGGAAACGCGUCUCCUUCCUAAGGAGAAGACUGCGGGAUCGAGUCCCGUACGGAACG, for which the yeast fitness is at most 0.5.
As to GUUCCGUUGGCGUAAUGGUCACGCGUCUCCCUCCUAAGGAGAAGACUGCGGGUUCGAGUCCCGUACCGAUCG, the yeast fitness worked out at 0.761.
To GUUCCGUUGGCGUAAUGGUAACGCGUCUCCCUCCUAAGGGGAAGACUGCGGGUUCGAGUCCCGUACGGAGCG belongs 1.09; to GUUCCGUUGGCGUAAUGGUAACGUGUCUCCCUCCUAAGGAGAAGACUGCGGGAUCGAGUCCCGUAUGGAUCG, at most 0.5; to GUUACGUUGGCGUAAUAGUAACGCGUCUCCCUCCUAAGGAAAAGACUGCGGGUUCGAGUCUCUUACGAAACG, at most 0.5.
GUUCCGUUGGCGUAAUGGUAAAGCGUCUCCCUCCUAAGGAGAAGACUGCGGGUUUGAGUCCCGUUCGGAACG: the yeast fitness is at most 0.5.
GUUUCGUUGGCGUAAUGGUAACGCGUCUCACUCCUAAGGAGCAGACUGCGGGUUCGAGUCCCGUACGGAACG: the yeast fitness was 0.582.
Consider GGUCCGUUGGCGUAAUGGUAACGCGUCUCCUUCCUACGGAGAAGACUGCGGGUUCGAGUCCCGUACGGAACG, for which the yeast fitness amounted to 0.56.
In the case of GUUCCGUUGGCGUAGUGGUAACACGUCUCCCUCCUAAGGAGAAGACUGCGGGUUCGAGUCCCGUACGGAACG, the yeast fitness came out at 0.931.
With GUUCCGUUGGCGUAAUGGUAACGCGUCUUCCUAUUAAGGAGAAGAGUGCGGGUUCGAGUCCCGUAUGGAACG, the yeast fitness stood at 0.56.
With GUUACGUUGGCGUAAUGGUGACGCGUCUCCCUCCUAAGGAGAAGACUGCGGGUUCGAGUACCGUACGGACCG, the yeast fitness was at most 0.5.
Under GUUCCGUUGGCGUAAUGGCAACGUGUCUCCCCCCUACGGAGAAGGCUGCGGGUUCGCGUCCCGUACGGAACG stands 0.638.
For GUUCCGUUGGCGUGAUGGUAAGGCGUCUCCCUUCUAAGGAGAAGACUGCGGGUUCGAAUACCGUACGGAACG, the yeast fitness worked out at 0.51.
For GUUCCGUUGGCGUAAUGGUAACGCGUCUCCCUCCUAAGGAGAAGACUGCGGGUUCGAGUCCCGUUCGGCACG, the yeast fitness is 0.845.
As to GUACCGUUGGCGUAAUGGUAUCGCGUCUCCCUCCUAAGGAGAAGACUGCGGGUUCGAGUCCCGUUCGGAACG, the yeast fitness was at most 0.5.
For GUUCCGUUGGCGUAAUGGUAACGCGUCUCCCUCCUAAGGACAAGUCUGCGGGUUCGAGUCCCGUACGGAACG, the yeast fitness stood at 0.778.

The record behind these values is the RNAGym collection of RNA variant scans (doi:10.1126/science.aae0568).
